F508del corr: correctors of CFTR F508del function in bronchial epithelial cells | activity (quench increase), % at 7.58 µM | CFBE cells, YFP halide quenching; stimulated with forskolin plus potentiator P3; % fluorescence drop versus neutral controls | AID 720511 | 350,000 tested, 0.36% active;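 active = mean added fluorescence quench of at least 8% versus neutral control, with both replicates also reaching 8%; inconclusive = only one of the mean or replicate conditions met; inactive = mean below 8% and not both replicates reaching 8%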;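 note: cells transiently co-express mutant CFTR-F508del with the halide-sensitive YFP; corrector assay measuring rescue of mutant channel to the surface after 24 h compound exposure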
miR-122 sensor: miR-122 inhibition in Huh7 cells. 340,000 tested, 0.3% active. activation (reporter increase), % at 12.5 µM. Huh7 miR-122 Renilla luciferase sensor, 48 h; neutral wells = 0, positive control = 100;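 active = mean replicate activation score at least 90 and every replicate individually at or above 90; inconclusive = only one of the two criteria met; inactive = neither criterion met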;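 note: higher luciferase means less miR-122 activity so hits act as miR-122 inhibitors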
Cneo AK release: Cryptococcus neoformans lysis via adenylate kinase release. C. neoformans lysis, adenylate kinase release luminescence, 4 h; normalised: neutral wells 0, clomiphene wells 100. lysis activity, % at 15 µM. 360,000 tested, 0.2% active. AID 651654;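 active = mean lysis activity across replicates of at least 80%, whatever share of replicates individually reach that level; inactive = mean lysis activity below 80%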
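Assay system: log-phase C. neoformans yeast / Quantity: yeast cell density of 5 × 10^6 cells/mL / Medium: fresh YPD growth medium / Compound: single dose / Timing: static 4 h at 37 °C with compound, 1 h detection / Measured by: adenylate kinase release luminescence / Read-out: lysis from increased AK signal / Benchmarks: Clomiphene as positive lysis control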
rRNA inh HTS: selective bacterial rRNA inhibition in E. coli; E. coli WT GFP vs humanized-ribosome RFP mutants, fluorescence, 24 h; stronger effect = lower value; DMSO median 0, no signal -100; GFP signal change (wild-type ribosome), % (test concentration not listed); 350,000 tested, 1.6% active;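 active = significant combined selectivity score with lowered wild-type GFP, culture density cut under 30%, mutant RFP and density less affected; inactive = any of these conditions unmet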
GSIS activator: primary screen for activators of insulin secretion dependent on glucose, INS-1E cells, GLuc reporter luminescence; INS-1E GLuc reporter insulin secretion, 2-3 h; activation, % at 16.6 µM; 370,000 tested, 0.61% active; AID 743287;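 active = lowest replicate activation of at least 40%, so every replicate reaches that level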
Env fusion inh: HIV envelope-mediated fusion inhibition; HeLa-JRFL Env/CEM21 cell fusion, luciferase; inhibition, % at 12.3 µM; 360,000 tested, 1.1% active; AID 651610;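 active = mean replicate inhibition score of at least 50 and every replicate individually at or above 50; inconclusive = only one of the two criteria met; inactive = mean below 50 and not all replicates reaching 50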
Each line names hits and unclear results; the compound was inactive in the other large screens; [ ] = another dose, or the depositor's remark. A selection: hits, their analogues and other compounds. The true share with any hit is near 3.1%.

COc1ccc([Si](C)(C)[C@@H]2[C@@H](CCO)O[C@]3(C(=O)N4c5c(cc(OC)cc53)C(C)=CC4(C)C)[C@H]2C)cc1	Env fusion inh 90[16.7 µM] (no result: miR-122 sensor, rRNA inh HTS, GSIS activator)
CC(C)[C@H]1C(=O)N[C@H](c2ccc3c(c2)OCO3)CC=CC[C@@H](C)Oc2ccccc2C(=O)N1C (mixture of isomers)	none (no result: F508del corr, miR-122 sensor, Cneo AK release, Env fusion inh)
Cn1nc(-c2ccccc2)c(CN2CCN(c3ncccn3)CC2)c1Cl	rRNA inh HTS -34.1 (no result: miR-122 sensor, Cneo AK release)
COc1ccc2c(c1)OC[C@H]1[C@H]2N2C(=O)CN(Cc3ccc(C)cc3)C(=O)[C@@]2(C)[C@H]1c1ccccc1	Env fusion inh 87
Cn1c(SCc2nc(-c3ccccc3)no2)nnc1-c1cccs1	none (no result: F508del corr, rRNA inh HTS, GSIS activator)
COc1cc(NC(=S)Nc2ncccc2C)cc(OC)c1OC	rRNA inh HTS -21
O=C(Nc1ccc(C(F)(F)F)cc1)N[C@H]1CC[C@@H](CCNC(=O)c2ccccc2F)O[C@H]1CO	none (no result: miR-122 sensor)
C[C@@H]1CN([C@@H](C)CO)C(=O)Cc2cc(NS(C)(=O)=O)ccc2O[C@@H]1CN(C)S(=O)(=O)c1ccccc1	none
CCN(CC)CCn1c2c(c(SCC(=O)Nc3cc(OC)cc(OC)c3)nc1=O)CCC2	Env fusion inh 61
COc1ccc(C2C(C(N)=O)=C(C)Nc3nc(-c4ccccc4)nn32)cc1OC (stereo not given)	none (no result: miR-122 sensor)
Cc1ccc(S(=O)(=O)Nc2ccc3c(c2)C(=O)N([C@@H](C)CO)C[C@H](C)[C@H](CN(C)CC2CCCCC2)O3)cc1	none
C[C@H](CO)N1C[C@H](C)[C@H](CN(C)C(=O)c2ccc(F)cc2)Oc2ncc(C3=CCCC3)cc2C1=O	none
CCCCCCCCN1C(=O)[C@@H](CC(=O)NCc2cccs2)C[C@@]2(C(=O)OC)C1=C[C@H](C(C)(C)C)O[C@@H]2C	Env fusion inh inconclusive (no result: miR-122 sensor, Cneo AK release)
COc1ccc(C2=NN(C(=O)c3cccs3)C(c3ccccc3OC)C2)cc1OC (stereo not given)	none
COc1cccc(S(=O)(=O)N2CCCCN3[C@H](CO)[C@H](c4ccc(C5=CCCCC5)cc4)[C@H]3C2)c1	rRNA inh HTS -31.6 (no result: Env fusion inh)
CCC(=O)N1[C@@H]2c3cccc(=O)n3C[C@@H]2[C@@H](CO)[C@@H]1C(=O)NC1CCCC1	none (no result: miR-122 sensor, Cneo AK release, Env fusion inh)
CCOC(=O)Cn1c(=NC(=O)C(C)(C)C)sc2cc([N+](=O)[O-])ccc21	none (no result: F508del corr, miR-122 sensor, Cneo AK release, rRNA inh HTS, GSIS activator)
CCC(=O)N1[C@H](CO)[C@H](c2ccc(-c3ccccc3OC)cc2)C12CN(C(C)=O)C2	none (no result: miR-122 sensor, Cneo AK release, Env fusion inh)
CO[C@H]1CN(C)C(=O)c2ccc(NC(=O)c3ccccc3F)cc2OC[C@@H](C)N(C(=O)c2ccccc2F)C[C@H]1C	none (no result: Env fusion inh)
COc1ccc(Nc2nc(-c3sc(C)nc3C)cs2)c(OC)c1	F508del corr 16
CC(C)c1[nH]nc2c1C(c1ccc(OC(=O)c3ccco3)cc1)C(C#N)=C(N)O2 (stereo not given)	rRNA inh HTS -27 (no result: miR-122 sensor, Cneo AK release, Env fusion inh)
CCCCCCNS(=O)(=O)c1ccc(Cl)s1	miR-122 sensor 209 (no result: F508del corr, rRNA inh HTS, GSIS activator)
CS(=O)(=O)Nc1ccc2c(c1)[C@@H]1C[C@H](CC(=O)NCc3ccc(-c4ccccc4)cc3)O[C@H](CO)[C@@H]1O2	none (no result: Env fusion inh)
CCOC(=O)c1c(NC(=O)C(C)N2CCN(C(=O)c3ccco3)CC2)sc2c1CCCC2 (stereo not given)	Env fusion inh 56 (no result: F508del corr, rRNA inh HTS, GSIS activator)
O=C(/C=C/c1ccccc1O)c1ccc(Cl)cc1	none (no result: miR-122 sensor, Cneo AK release)
O=S(=O)(NCC1CCCO1)c1ccc(S(=O)(=O)N(Cc2ccccc2F)C2CCCCC2)cc1 (stereo not given)	Env fusion inh 59 (no result: F508del corr, rRNA inh HTS)
COc1ccc(NS(=O)(=O)c2cc(NC(=O)CCc3ccc(OC)c(OC)c3)ccc2N2CCOCC2)cc1	miR-122 sensor 118.1
COc1cc2c(cc1OC)/C(=C/C(=O)OCc1ccccc1)OC2	none (no result: miR-122 sensor, Cneo AK release)
CC(C)NC(=O)N1C[C@@H]2[C@H](c3ccccc31)[C@H](CO)N2C(=O)c1cccnc1	none (no result: Env fusion inh)
CCn1nc(C(=O)Nc2ccc3nc(C)sc3c2)c2ccccc2c1=O	GSIS activator 53 (no result: F508del corr, rRNA inh HTS)
COCC(=O)N(C)C[C@@H]1Oc2ncc(C#CCC3CCCC3)cc2C(=O)N([C@@H](C)CO)C[C@H]1C	Cneo AK release 103
O=C(NCCCN1CCCC1)c1ccc2c(c1)N(Cc1ccccc1)CCS2	none
FC(F)C(F)(F)Oc1cccc(Nc2nccn3c(-c4cc(C(F)(F)F)cc(C(F)(F)F)c4)cnc23)c1	none
Cc1cccc(COC[C@H](Cc2ccccc2)N2CCN(C(=O)c3ccc(C(F)(F)F)cc3)CCC2=O)c1	none (no result: miR-122 sensor, Cneo AK release)
COc1ccc(C(=O)NCCN(C)C)c2nc3ccccc3cc12	F508del corr 15 (no result: Cneo AK release)
COc1ccccc1NS(=O)(=O)c1cc(NC(=O)CCC(=O)c2cccs2)ccc1Cl	miR-122 sensor 107.7 (no result: Env fusion inh)
CCCC(=O)N1CC2(CCN(CC3CCCC3)CC2)c2c([nH]c3cc(OC)ccc23)[C@@H]1CO	none (no result: miR-122 sensor, Cneo AK release, Env fusion inh)
O=C(NC1CCCC1)N1CCCCN2[C@H](CO)[C@@H](c3ccc(-c4cncnc4)cc3)[C@@H]2C1	none (no result: Env fusion inh)
CCCC(=O)Nc1nc2ccc(S(=O)(=O)N3CCCCC3)cc2s1	miR-122 sensor 118
O=C(Nc1cccc(Cl)c1)c1ccc2c(=O)n3c(nc2c1)CCCCC3	none (no result: F508del corr, rRNA inh HTS, GSIS activator, Env fusion inh)
CCOC(=O)c1cc(C)n(-c2ccc(Cl)cc2)c1C	rRNA inh HTS -23 (no result: miR-122 sensor, Cneo AK release)
CCOc1ccc(CCNC(=O)COC(=O)COc2ccc(Br)cc2)cc1OCC	GSIS activator 69.5
C[C@@H]1CN([C@H](C)CO)C(=O)c2cccc(NC(=O)CCCCCC(=O)Nc3ccccc3N)c2O[C@H]1CN(C)Cc1ccc(C(F)(F)F)cc1	none (no result: miR-122 sensor, Cneo AK release, Env fusion inh)
O=S(=O)(NCc1ccccc1)c1ccc(Cl)c(S(=O)(=O)NCc2ccccc2)c1	miR-122 sensor 106 (no result: F508del corr, rRNA inh HTS, GSIS activator)
NS(=O)(=O)c1cc(C2(O)NC(=O)c3ccccc32)ccc1Cl (stereo not given)	F508del corr 11
CN1c2ccc(C3=CCCCC3)cc2[C@@H]2[C@@H](CCN2C(=O)NC2CCCC2)[C@H]1CO	none (no result: miR-122 sensor, Cneo AK release, Env fusion inh)
CCCCc1[nH]c(=O)c(C#N)c2c1CSC(C)(C)C2	none (no result: F508del corr, miR-122 sensor, Cneo AK release, rRNA inh HTS)
CCS(=O)(=O)Nc1ccc2c(c1)C(=O)N(C)C[C@H](OC)[C@@H](C)CN(C(=O)NC(C)C)[C@@H](C)CO2	none (no result: Env fusion inh)
C[C@H]1CN([C@@H](C)CO)C(=O)c2cc(Br)cnc2O[C@@H]1CN(C)Cc1ccccn1	Cneo AK release 107
C[C@H](CO)N1C[C@H](C)[C@H](CN(C)S(=O)(=O)c2ccc(Cl)cc2)Oc2ccc(NC(=O)CCCN(C)C)cc2CC1=O	none (no result: Env fusion inh)
COC(=O)[C@]12C[C@H](CC(=O)NCCc3ccccc3OC)C(=O)N(Cc3ccccc3)C1=C[C@H](C(C)(C)C)O[C@@H]2C	none (no result: miR-122 sensor, Cneo AK release, GSIS activator)
CCc1ccc(C2CC3C(CN2S(=O)(=O)c2ccc(C)cc2)[C@@H](O)C[C@@H](c2ccc(CC)cc2)N3S(=O)(=O)c2ccc(C)cc2)cc1 (stereo not given in full)	Env fusion inh 60.6 (no result: miR-122 sensor, Cneo AK release)
CCc1nnc(NC(=O)CSc2nnc(-c3ccccc3O)o2)s1	rRNA inh HTS -26

Compound activity (PubChem)
